Test results reported in ChEMBL document CHEMBL1138512, “A class of 2,4-bisanilinopyrimidine Aurora A inhibitors with unusually high selectivity against Aurora B” (J Med Chem, 2009).
pIC50: −log10 of the molar value.

Legend:
[1] = target: Mitogen-activated protein kinase 14 (Homo sapiens) (UniProt Q16539); assay: Inhibition of P38alpha at 1 uM
[2] = target: Casein kinase I isoform delta (Homo sapiens) (UniProt P48730); assay: Inhibition of CK1delta at 1 uM
[3] = target: Casein kinase I isoform alpha (Homo sapiens) (UniProt P48729); assay: Inhibition of CK1alpha1 at 1 uM
[4] = target: T1, Aurora kinase B (Homo sapiens, UniProt Q96GD4); assay: Inhibition of Aurora B in human HT29 cells assessed as complete loss of phospho-histone H3 staining by immunofluorescence assay; type: cell-based, HT-29
T1 sequence (Q96GD4 whole entry): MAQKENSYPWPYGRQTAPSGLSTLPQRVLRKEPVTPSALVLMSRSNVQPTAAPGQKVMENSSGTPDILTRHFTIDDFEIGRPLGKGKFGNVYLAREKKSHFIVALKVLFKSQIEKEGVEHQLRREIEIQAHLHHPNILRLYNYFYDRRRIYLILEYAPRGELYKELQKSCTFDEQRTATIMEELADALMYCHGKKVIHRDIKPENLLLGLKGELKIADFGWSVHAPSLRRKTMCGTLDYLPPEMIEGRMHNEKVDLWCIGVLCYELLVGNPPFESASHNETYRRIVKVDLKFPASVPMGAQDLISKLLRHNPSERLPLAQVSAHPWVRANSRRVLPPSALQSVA
In short: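 Immunofluorescence for phospho-S10 histone H3 in HCT116 or HT29 cells, scored visually. Value taken as the lowest inhibitor concentration giving complete loss of staining, so it lies above the IC50. Units µM.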

[5] = target: Glycogen synthase kinase-3 beta (Homo sapiens) (UniProt P49841); assay: Inhibition of GSK3-beta at 1 uM
[6] = target: Serine/threonine-protein kinase pim-1 (Homo sapiens) (UniProt P11309); assay: Inhibition of PIM1 at 1 uM
[7] = target: T1, Aurora kinase B; assay: Inhibition of Aurora B in human HCT116 cells assessed as complete loss of phospho-histone H3 staining by immunofluorescence assay
[8] = target: Activin receptor type-1B (Homo sapiens) (UniProt P36896); assay: Inhibition of ALK4 at 1 uM
[9] = target: Mitogen-activated protein kinase kinase kinase 9 (Homo sapiens) (UniProt P80192); assay: Inhibition of MLK1 at 1 uM
Chain of Mitogen-activated protein kinase kinase kinase 9 (Homo sapiens) (P80192 whole entry, looked up): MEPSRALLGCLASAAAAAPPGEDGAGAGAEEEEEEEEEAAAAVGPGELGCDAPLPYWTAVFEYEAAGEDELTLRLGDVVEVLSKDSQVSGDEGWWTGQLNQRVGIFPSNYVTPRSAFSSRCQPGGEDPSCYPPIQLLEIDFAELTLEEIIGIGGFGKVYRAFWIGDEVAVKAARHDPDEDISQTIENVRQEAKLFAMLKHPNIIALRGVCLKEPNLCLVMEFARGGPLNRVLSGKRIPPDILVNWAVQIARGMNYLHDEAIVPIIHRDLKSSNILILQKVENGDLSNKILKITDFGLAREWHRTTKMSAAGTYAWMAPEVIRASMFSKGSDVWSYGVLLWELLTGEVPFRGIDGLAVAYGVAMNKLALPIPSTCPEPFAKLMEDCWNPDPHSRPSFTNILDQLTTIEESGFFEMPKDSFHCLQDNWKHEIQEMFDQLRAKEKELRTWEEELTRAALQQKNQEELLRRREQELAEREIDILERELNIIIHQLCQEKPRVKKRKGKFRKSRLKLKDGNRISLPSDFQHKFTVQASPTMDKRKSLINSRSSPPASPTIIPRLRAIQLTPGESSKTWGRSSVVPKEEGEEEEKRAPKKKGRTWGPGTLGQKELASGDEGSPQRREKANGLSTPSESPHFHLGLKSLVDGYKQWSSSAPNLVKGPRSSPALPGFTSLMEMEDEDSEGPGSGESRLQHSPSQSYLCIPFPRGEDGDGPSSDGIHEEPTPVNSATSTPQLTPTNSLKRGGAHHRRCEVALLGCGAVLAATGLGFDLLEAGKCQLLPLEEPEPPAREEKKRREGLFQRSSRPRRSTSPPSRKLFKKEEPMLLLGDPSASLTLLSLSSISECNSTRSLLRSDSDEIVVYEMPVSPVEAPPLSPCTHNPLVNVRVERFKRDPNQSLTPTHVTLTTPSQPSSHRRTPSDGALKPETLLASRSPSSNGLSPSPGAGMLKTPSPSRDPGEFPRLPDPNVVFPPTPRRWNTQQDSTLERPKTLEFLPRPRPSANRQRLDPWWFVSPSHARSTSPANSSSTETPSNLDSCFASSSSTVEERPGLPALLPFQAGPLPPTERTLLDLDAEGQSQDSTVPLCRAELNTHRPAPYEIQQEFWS

[10] = target: Tyrosine-protein kinase ABL1 (Homo sapiens) (UniProt P00519); assay: Inhibition of ABL1 at 1 uM
[11] = target: Serine/threonine-protein kinase B-raf (Homo sapiens) (UniProt P15056); assay: Inhibition of BRAF at 1 uM
[12] = target: Serine/threonine-protein kinase PLK1 (Homo sapiens) (UniProt P53350); assay: Inhibition of PLK1 at 1 uM
[13] = target: 5'-AMP-activated protein kinase catalytic subunit alpha-1 (Homo sapiens) (UniProt Q13131); assay: Inhibition of AMPK A1/B1/G1 at 1 uM
[14] = target: Dual specificity protein kinase CLK1 (Homo sapiens) (UniProt P49759); assay: Inhibition of CLK1 at 1 uM
[15] = target: Insulin receptor (Homo sapiens) (UniProt P06213); assay: Inhibition of INSR at 1 uM
[16] = target: Serine/threonine-protein kinase Chk1 (Homo sapiens) (UniProt O14757); assay: Inhibition of CHK1 at 1 uM
[17] = target: Casein kinase II subunit alpha (Homo sapiens) (UniProt P68400); assay: Inhibition of CK2alpha1 at 1 uM
[18] = target: Serine/threonine-protein kinase PLK2 (Homo sapiens) (UniProt Q9NYY3); assay: Inhibition of PLK2 at 1 uM
[19] = target: Receptor-type tyrosine-protein kinase FLT3 (Homo sapiens) (UniProt P36888); assay: Inhibition of FLT3 at 1 uM
[20] = target: Mitogen-activated protein kinase 8 (Homo sapiens) (UniProt P45983); assay: Inhibition of JNK1 at 1 uM
Chain of Mitogen-activated protein kinase 8 (Homo sapiens) (P45983 whole entry): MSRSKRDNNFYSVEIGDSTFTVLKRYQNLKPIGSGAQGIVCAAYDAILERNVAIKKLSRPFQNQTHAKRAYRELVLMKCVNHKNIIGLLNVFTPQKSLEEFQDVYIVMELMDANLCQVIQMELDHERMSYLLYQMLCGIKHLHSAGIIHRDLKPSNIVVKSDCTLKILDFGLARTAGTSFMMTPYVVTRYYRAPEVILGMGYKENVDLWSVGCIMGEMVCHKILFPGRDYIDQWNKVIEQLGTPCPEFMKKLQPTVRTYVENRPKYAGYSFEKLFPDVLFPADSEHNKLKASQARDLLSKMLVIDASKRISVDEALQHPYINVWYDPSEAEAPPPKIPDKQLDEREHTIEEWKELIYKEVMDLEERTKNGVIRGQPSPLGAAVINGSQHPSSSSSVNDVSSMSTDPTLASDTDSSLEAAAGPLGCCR

[21] = target: Calcium/calmodulin-dependent protein kinase type II subunit alpha (Homo sapiens) (UniProt Q9UQM7); assay: Inhibition of CaMK2alpha at 1 uM
[22] = target: Platelet-derived growth factor receptor alpha (Homo sapiens) (UniProt P16234); assay: Inhibition of PDGFRA at 1 uM
Chain of Platelet-derived growth factor receptor alpha (Homo sapiens) (P16234 whole entry): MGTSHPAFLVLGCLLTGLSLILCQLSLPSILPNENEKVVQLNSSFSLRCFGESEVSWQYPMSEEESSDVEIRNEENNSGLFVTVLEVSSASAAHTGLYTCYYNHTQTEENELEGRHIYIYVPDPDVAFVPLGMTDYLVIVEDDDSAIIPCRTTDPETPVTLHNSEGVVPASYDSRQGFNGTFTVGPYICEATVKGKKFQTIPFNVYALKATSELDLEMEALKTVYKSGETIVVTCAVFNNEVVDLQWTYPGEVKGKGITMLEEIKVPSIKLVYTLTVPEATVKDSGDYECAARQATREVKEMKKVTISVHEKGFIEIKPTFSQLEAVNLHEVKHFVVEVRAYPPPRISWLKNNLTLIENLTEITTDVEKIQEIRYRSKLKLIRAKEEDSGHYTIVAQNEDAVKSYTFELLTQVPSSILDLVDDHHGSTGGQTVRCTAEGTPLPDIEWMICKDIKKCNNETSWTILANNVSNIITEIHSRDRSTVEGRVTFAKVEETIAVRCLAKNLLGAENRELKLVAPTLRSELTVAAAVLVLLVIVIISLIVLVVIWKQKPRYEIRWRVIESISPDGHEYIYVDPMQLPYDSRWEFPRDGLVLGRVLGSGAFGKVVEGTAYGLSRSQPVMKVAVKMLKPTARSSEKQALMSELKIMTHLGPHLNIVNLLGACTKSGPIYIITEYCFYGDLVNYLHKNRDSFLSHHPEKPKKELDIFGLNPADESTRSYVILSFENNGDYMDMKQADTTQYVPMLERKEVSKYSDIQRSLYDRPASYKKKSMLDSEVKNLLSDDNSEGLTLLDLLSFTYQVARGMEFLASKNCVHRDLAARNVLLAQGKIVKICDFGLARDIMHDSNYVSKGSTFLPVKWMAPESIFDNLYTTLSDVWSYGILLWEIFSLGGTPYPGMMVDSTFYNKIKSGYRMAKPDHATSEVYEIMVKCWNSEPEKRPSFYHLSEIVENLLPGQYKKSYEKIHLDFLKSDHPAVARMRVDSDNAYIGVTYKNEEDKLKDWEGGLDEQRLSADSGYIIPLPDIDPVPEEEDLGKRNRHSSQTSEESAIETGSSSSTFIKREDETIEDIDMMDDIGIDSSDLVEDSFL

[23] = target: Receptor tyrosine-protein kinase erbB-2 (Homo sapiens) (UniProt P04626); assay: Inhibition of HER2 at 1 uM
Chain of Receptor tyrosine-protein kinase erbB-2 (Homo sapiens) (P04626 whole entry): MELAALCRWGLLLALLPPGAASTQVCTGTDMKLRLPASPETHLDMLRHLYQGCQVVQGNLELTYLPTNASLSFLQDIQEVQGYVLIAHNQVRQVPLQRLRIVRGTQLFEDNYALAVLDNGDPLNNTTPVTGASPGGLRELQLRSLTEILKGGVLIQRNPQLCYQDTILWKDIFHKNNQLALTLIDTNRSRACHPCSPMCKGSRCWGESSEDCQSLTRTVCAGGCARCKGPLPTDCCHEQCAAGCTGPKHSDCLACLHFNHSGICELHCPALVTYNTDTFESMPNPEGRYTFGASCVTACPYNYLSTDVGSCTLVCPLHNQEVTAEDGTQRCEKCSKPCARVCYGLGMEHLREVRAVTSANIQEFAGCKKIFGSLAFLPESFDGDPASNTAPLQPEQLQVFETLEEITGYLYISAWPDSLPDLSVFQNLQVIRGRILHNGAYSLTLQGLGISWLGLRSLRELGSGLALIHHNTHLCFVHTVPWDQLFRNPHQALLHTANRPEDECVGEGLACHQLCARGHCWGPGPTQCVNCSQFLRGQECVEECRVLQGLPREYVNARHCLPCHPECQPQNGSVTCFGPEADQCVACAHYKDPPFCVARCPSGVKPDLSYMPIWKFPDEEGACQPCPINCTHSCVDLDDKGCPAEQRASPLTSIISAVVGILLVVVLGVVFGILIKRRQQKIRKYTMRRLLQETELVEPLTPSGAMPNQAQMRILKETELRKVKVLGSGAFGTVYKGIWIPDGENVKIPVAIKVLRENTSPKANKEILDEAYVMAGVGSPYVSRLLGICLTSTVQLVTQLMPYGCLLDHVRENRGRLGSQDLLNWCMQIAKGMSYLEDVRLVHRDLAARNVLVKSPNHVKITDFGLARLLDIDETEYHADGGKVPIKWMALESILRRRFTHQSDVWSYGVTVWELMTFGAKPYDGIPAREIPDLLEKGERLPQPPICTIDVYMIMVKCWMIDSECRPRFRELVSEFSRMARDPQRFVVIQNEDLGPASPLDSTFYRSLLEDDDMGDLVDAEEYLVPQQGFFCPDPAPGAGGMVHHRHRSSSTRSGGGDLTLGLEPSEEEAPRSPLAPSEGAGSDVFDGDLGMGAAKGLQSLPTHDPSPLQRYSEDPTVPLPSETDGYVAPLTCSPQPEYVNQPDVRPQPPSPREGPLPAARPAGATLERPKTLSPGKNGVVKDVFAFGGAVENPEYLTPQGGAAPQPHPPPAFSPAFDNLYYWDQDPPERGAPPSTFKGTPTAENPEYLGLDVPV

[24] = target: Cytoplasmic tyrosine-protein kinase BMX (Homo sapiens) (UniProt P51813); assay: Inhibition of BMX at 1 uM
[25] = target: Calcium/calmodulin-dependent protein kinase type 1D (Homo sapiens) (UniProt Q8IU85); assay: Inhibition of CaMK1delta at 1 uM
[26] = target: Aurora kinase C (Homo sapiens) (UniProt Q9UQB9); assay: Inhibition of Aurora C at 1 uM
[27] = target: RAC-alpha serine/threonine-protein kinase (Homo sapiens) (UniProt P31749); assay: Inhibition of PKBalpha at 1 uM
[28] = target: Serine/threonine-protein kinase PLK3 (Homo sapiens) (UniProt Q9H4B4); assay: Inhibition of PLK3 at 1 uM
Chain of Serine/threonine-protein kinase PLK3 (Homo sapiens) (Q9H4B4 whole entry, looked up): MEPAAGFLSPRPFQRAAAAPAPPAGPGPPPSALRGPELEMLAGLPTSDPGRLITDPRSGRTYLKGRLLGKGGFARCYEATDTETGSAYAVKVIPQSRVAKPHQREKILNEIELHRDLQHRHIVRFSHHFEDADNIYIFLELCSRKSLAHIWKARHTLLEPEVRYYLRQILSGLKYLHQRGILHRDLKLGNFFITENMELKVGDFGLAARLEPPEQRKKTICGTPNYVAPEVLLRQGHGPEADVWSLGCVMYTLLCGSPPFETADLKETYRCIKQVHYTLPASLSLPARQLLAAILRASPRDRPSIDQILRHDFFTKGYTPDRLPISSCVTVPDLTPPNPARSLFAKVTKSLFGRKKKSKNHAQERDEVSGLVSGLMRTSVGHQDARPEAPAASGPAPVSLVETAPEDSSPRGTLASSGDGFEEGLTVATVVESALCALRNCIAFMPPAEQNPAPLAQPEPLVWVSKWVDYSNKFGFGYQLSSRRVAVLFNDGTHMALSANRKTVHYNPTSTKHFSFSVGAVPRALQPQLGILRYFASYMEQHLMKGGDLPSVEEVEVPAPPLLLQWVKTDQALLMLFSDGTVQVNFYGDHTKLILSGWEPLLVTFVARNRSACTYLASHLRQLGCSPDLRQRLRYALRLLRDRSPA

[29] = target: Serine/threonine-protein kinase Nek4 (Homo sapiens) (UniProt P51957); assay: Inhibition of NEK4 at 1 uM
[30] = target: Serine/threonine-protein kinase Nek1 (Homo sapiens) (UniProt Q96PY6); assay: Inhibition of NEK1 at 1 uM

CC(=O)N1CCN(C(=O)Cc2ccc(Nc3ncc(F)c(Nc4ccc(C(=O)Nc5ccccc5Cl)cc4)n3)cc2)CC1
inhibition [1]: 28%
inhibition [2]: 11%
inhibition [3]: 3%
pIC50 [4]: < 4.57
inhibition [5]: 30%
inhibition [6]: 2%
pIC50 [7]: < 4.60
inhibition [8]: 11%
inhibition [9]: 41%
inhibition [10]: 33%
inhibition [11]: 7%
inhibition [12]: 3%
inhibition [13]: 20%
inhibition [14]: 13%
inhibition [15]: 16%
inhibition [16]: 14%
inhibition [17]: 16%
inhibition [18]: 12%
inhibition [19]: 91%
inhibition [20]: 21%
inhibition [21]: 9%
inhibition [22]: 23%
inhibition [23]: 4%
inhibition [24]: 43%
inhibition [25]: 18%
inhibition [26]: 36%
inhibition [27]: 11%
inhibition [28]: -3%
inhibition [29]: 11%
inhibition [30]: 29%
